Screening data deposited in PubChem by several laboratories.
HNF4A DNA FP – change in binding of human HNF4A to DNA, primary screen, biochemical, fluorescence polarization, FITC-DNA. actives 0.3% (n = 360,000). activity change, % at 10 µM. 1 h. AID 1224865, 2016. Hepatocyte nuclear factor 4-alpha (Homo sapiens), P41235; in the data active = activity change above about 30%, passing the limit was not always enough
TPT1 inh – Candida albicans TPT1 enzyme inhibitors, primary screen, biochemical, fluorescence polarization; tRNA 2'-phosphotransferase TPT1 (Candida albicans SC5314); recombinant caTPT1, FP RNA substrate dephosphorylation; inhibition, % at 5 µM; actives 0.81% (n = 300,000); AID 1962, 2009;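 active = inhibition above the mean of all tested compounds plus 3 SD, set per screening campaign, cut at about 24% in these data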;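 also: plate controls were DMSO alone for no effect and ferristatin control at 100 nM for full effect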
CSN inh – inhibitors of CSN-mediated cullin deneddylation, primary screen, biochemical, fluorescence polarization, uHTS; actives 0.38% (n = 360,000); Purified CSN, SCF-Nedd8-OG deneddylation; COP9 signalosome complex subunit 5 (Homo sapiens), Q92905; inhibition, % at 12.5 µM; AID 651999, 2013;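 active = pattern-corrected inhibition above about 35%, with an unprinted fluorescence ratio check between 0.5 and 1.5, limit read from the data, passing the limit was not always enough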;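 also: 0% = enzyme with substrate and 100% = substrate without enzyme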
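Assay system: Purified human Csn5 enzyme expressed in HEK293T cells | Amount: Enzyme 0.24 nM | Measured by: Fluorescence polarization readout | Medium: Tris/NaCl/DTT buffer, pH 7.5 | Compound dosing: One concentration, 12.5 µM, 0.25% DMSO | Times: 90 min incubation of compound, enzyme and substrate at room temperature | Control set: no-enzyme wells high, enzyme-with-substrate wells low | Read-out: % inhibition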
Rtt109 Vps75 – inhibitors of C. albicans Rtt109/Vps75 HAT, primary screen, biochemical, ThioGlo CoA-SH fluorescence, plate reader | Histone acetyltransferase RTT109 (Candida albicans (strain SC5314 / ATCC MYA-2876)), … | purified Rtt109/Vps75, 4 h | inhibition, % at 34.9 µM | actives 0.16% (n = 330,000) | AID 540336, 2011;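 active = inhibition of at least 50% in every replicate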
Target sequence (Q5AAJ8 whole entry, looked up): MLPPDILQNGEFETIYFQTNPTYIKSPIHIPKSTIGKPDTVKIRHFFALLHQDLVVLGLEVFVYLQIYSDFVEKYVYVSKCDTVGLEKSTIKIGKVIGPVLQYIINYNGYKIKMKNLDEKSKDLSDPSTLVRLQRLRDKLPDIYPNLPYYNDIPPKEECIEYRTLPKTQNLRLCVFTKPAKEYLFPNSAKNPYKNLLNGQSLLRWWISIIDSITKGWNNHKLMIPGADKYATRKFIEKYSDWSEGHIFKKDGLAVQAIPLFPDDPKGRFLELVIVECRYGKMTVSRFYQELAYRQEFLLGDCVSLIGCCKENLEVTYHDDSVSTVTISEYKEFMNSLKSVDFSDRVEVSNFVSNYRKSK
* hit, by the source's call; ! = not active in a repeat. Rows were chosen to be rich in hits. Some 1.2% of all compounds tested hit in one or more screens of this group.

Results for Nn1cnc2c(ncn2C2OC(CO)C(O)C2O)c1=O (centres undefined) ?
HNF4A DNA FP: -6; CSN inh: -2

What do the screens show for `COc1cc(/C=C2\SC(N)=NC2=O)ccc1OCC(=O)Nc1ccc(C)cc1`?
HNF4A DNA FP: 5; TPT1 inh: 2; CSN inh: 8; Rtt109 Vps75: -23

How did COC(=O)[C@]12CCCCC=C1N(CCc1ccc(OC)c(OC)c1)C(=O)[C@H](CC(=O)NCc1ccc(C)o1)C2 do in these assays?
HNF4A DNA FP: 0; CSN inh: -2

How did O=C(O)c1ccc(-n2c(-c3cc(-c4ccco4)[nH]n3)n[nH]c2=S)cc1 do in these assays?
HNF4A DNA FP: -18; TPT1 inh: 5; CSN inh: 42*; Rtt109 Vps75: 3

Results for CCOc1ccc(/C=C2/C(=O)N(c3ccc(OC)cc3)C(=S)N2CC(=O)OC)cc1OCC ?
HNF4A DNA FP: 47*; TPT1 inh: 20; CSN inh: 72; Rtt109 Vps75: -3

What do the screens show for `Cc1cccc(NC(=S)N/N=C2\CC(C)(C)Oc3ccc(O)cc32)c1`?
HNF4A DNA FP: 36*; TPT1 inh: 0; CSN inh: -5; Rtt109 Vps75: 5

How did CC(C)/C=C/CN1CCN(CCCc2ccccc2)C(CCO)C1 (centres undefined) do in these assays?
HNF4A DNA FP: -1; TPT1 inh: 0; CSN inh: -2; Rtt109 Vps75: -1

How did Cc1cc(C(=O)CCC(=O)N(C)CC(=O)Nc2ccccc2Br)c(C)s1 do in these assays?
HNF4A DNA FP: 6; TPT1 inh: -3; CSN inh: 54*; Rtt109 Vps75: -4

What do the screens show for `COc1ccc(OC)c(Nc2nc3nonc3nc2N2CCCCC2)c1`?
HNF4A DNA FP: 40*; TPT1 inh: -2; CSN inh: 10; Rtt109 Vps75: 19

How did COCc1cc(C)c(C#N)c(=S)[nH]1 do in these assays?
HNF4A DNA FP: 1; TPT1 inh: -12; CSN inh: 1; Rtt109 Vps75: 80*

What do the screens show for `COC(C(=O)Nc1ccnn1C1CCN(Cc2ccc(C)o2)CC1)c1ccccc1` (centres undefined)?
HNF4A DNA FP: 1; CSN inh: -2; Rtt109 Vps75: 15

Results for O=C(Nc1ccc2c(c1)OCCO2)C1CCC1 ?
HNF4A DNA FP: 68*; TPT1 inh: 0; CSN inh: -8; Rtt109 Vps75: 5

Results for Cc1ccc(C2c3c(C)nn(-c4ccc([N+](=O)[O-])cc4)c3N=C3C(=O)Nc4ccccc4N32)cc1 (centres undefined) ?
TPT1 inh: 3

What do the screens show for `COc1cc2c(cc1OC)C(c1ccc(-c3cc(Cl)ccc3Cl)o1)=NCC2`?
HNF4A DNA FP: 38*; TPT1 inh: 22; CSN inh: 6; Rtt109 Vps75: -11

What do the screens show for `COc1ccc(NS(=O)(=O)c2cccc(C(=O)NCc3ccco3)c2)cc1`?
HNF4A DNA FP: -3; TPT1 inh: 0; CSN inh: 4; Rtt109 Vps75: -4

What do the screens show for `Cc1noc(/C=C/c2ccco2)c1S(=O)(=O)N1CCC(C(=O)N2c3ccccc3CC2C)CC1` (centres undefined)?
HNF4A DNA FP: 44*; TPT1 inh: 7; CSN inh: 18

Results for C[C@H]1CNC(=O)c2c(C(=O)N[C@@H](Cc3c[nH]c4ccccc34)C(=O)OC(C)(C)C)ncn21 ?
HNF4A DNA FP: -1; CSN inh: 2

What do the screens show for `CCOC(=O)C1=C(C)N=c2s/c(=C\c3ccc(C(=O)O)cc3)c(=O)n2C1c1ccc(F)cc1` (centres undefined)?
HNF4A DNA FP: 3; CSN inh: 7; Rtt109 Vps75: -2

Results for CC(C)CC(=O)NC(=S)Nc1ccc(S(=O)(=O)NC(C)(C)C)cc1 ?
HNF4A DNA FP: 1; TPT1 inh: 0; CSN inh: -15; Rtt109 Vps75: 55*

How did O=C(COC(=O)c1ccc([N+](=O)[O-])s1)Nc1ncc(C(F)(F)F)cc1Cl do in these assays?
HNF4A DNA FP: 13; TPT1 inh: 10; CSN inh: 38*; Rtt109 Vps75: 3

What do the screens show for `COc1ccc(NC(=O)Nc2nnc([C@H]3C[C@H](O)[C@@H](CO)O3)s2)cc1`?
HNF4A DNA FP: 1; CSN inh: 2

How did CC(C)N1CCCC(C)(C(=O)Nc2nc3ccccc3[nH]2)C1 (centres undefined) do in these assays?
HNF4A DNA FP: -2; CSN inh: 1

How did Cc1cc(/C=N/NC(=O)c2ccc(O)cc2)c(C)n1C1CC1 do in these assays?
HNF4A DNA FP: -1; TPT1 inh: 3; CSN inh: -5; Rtt109 Vps75: 0

How did O=C(O)c1cc(-c2ccc(/C=c3\sc4nc5ccc(Br)cc5n4c3=O)o2)ccc1Cl do in these assays?
TPT1 inh: 71*

What do the screens show for `CCOC(=O)C1=CN(Cc2cccc(F)c2)S(=O)(=O)N(C)C1c1ccccc1` (centres undefined)?
HNF4A DNA FP: -4; CSN inh: 103*; Rtt109 Vps75: -1

Results for O=S(=O)(Nc1cc(F)ccc1F)c1cccc2nonc12 ?
HNF4A DNA FP: 7; TPT1 inh: -3; CSN inh: 7; Rtt109 Vps75: -15

Results for Cc1ccc(C(=O)O)cc1-c1ccc(C=C2C(=O)c3ccccc3C2=O)o1 ?
HNF4A DNA FP: -11; TPT1 inh: 30*; CSN inh: 27; Rtt109 Vps75: 7

Results for C=CC[n+]1c(/C=C2\C=Cc3cc(C)ccc3N2CC)ccc2ccccc21 ?
HNF4A DNA FP: 38*; TPT1 inh: 6; CSN inh: 18; Rtt109 Vps75: 24

How did CC1CC(C)(C)CC2(C1)NC(=O)N(CC(=O)Nc1ccc3[nH]c(=O)[nH]c3c1)C2=O (centres undefined) do in these assays?
HNF4A DNA FP: 9; CSN inh: 73*; Rtt109 Vps75: 1

Results for N=C1/C(=C\c2ccc(-c3cc(Cl)cc(Cl)c3)o2)C(=O)N=C2SC=C(c3ccccc3)N12 ?
HNF4A DNA FP: 4; TPT1 inh: 8; CSN inh: 5; Rtt109 Vps75: -4

Results for COc1ccc(S(=O)(=O)NCC(=O)N(CC(=O)NCc2ccco2)Cc2ccc(F)cc2)cc1 ?
HNF4A DNA FP: 4; TPT1 inh: -1; CSN inh: -2; Rtt109 Vps75: -14

Results for Cc1ccc(-c2ccc(CCC(=O)O)o2)cc1 ?
HNF4A DNA FP: 2; TPT1 inh: -2; CSN inh: 5; Rtt109 Vps75: 3

How did NNc1nc2c(-c3cccc(C(F)(F)F)c3)nnn2c2ccccc12 do in these assays?
HNF4A DNA FP: 36*; CSN inh: 18; Rtt109 Vps75: 1

What do the screens show for `Cc1ccc2nc(-c3ccc(NC(=O)c4ccco4)cc3)[nH]c2c1`?
HNF4A DNA FP: 2; TPT1 inh: -1; CSN inh: 44*; Rtt109 Vps75: 5
